Screening data deposited in PubChem BioAssay by several laboratories.
An excerpt weighted towards active compounds, which were near 4.7% of everything screened.
SKN-1 block – blocks SKN-1 activity in C. elegans | AID 624304 | C. elegans VP596 Pgst-4::GFP/RFP ratio, acrylamide-induced, 24 h | actives 0.49% (n = 360,000) | inhibition, % at 21.8 µM;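 active = interference check ratio from 0.5 to 1.5 plus GFP to RFP signal ratio inhibition reaching or exceeding a fixed threshold, cut at about 30% in these data, passing the limit was not always enough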
MPTP block – permeability transition pore inhibition | actives 1.4% (n = 360,000) | isolated mouse mitochondria, Ca2+ swelling absorbance, 30 min | AID 602449 | inhibition, % at 10 µM;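 active = inhibition of 50% or more, scaled per plate between neutral and stimulator controls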;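 also: 0% = DMSO wells given calcium and 100% = 1 mM EGTA wells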
ADAM17 inh – ADAM17 inhibition, QFRET primary screen; inhibition, % at 6.95 µM; recombinant ADAM17, EDANS/DABCYL FRET peptide cleavage; AID 720648; actives 0.83% (n = 370,000);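 active = inhibition above the mean of compounds lying between control limits plus 3 SD, set per campaign, cut at about 8.5% in these data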;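 also: 0% = DMSO-only wells as the low control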
Target sequence (P78536 215-824 limits assumed): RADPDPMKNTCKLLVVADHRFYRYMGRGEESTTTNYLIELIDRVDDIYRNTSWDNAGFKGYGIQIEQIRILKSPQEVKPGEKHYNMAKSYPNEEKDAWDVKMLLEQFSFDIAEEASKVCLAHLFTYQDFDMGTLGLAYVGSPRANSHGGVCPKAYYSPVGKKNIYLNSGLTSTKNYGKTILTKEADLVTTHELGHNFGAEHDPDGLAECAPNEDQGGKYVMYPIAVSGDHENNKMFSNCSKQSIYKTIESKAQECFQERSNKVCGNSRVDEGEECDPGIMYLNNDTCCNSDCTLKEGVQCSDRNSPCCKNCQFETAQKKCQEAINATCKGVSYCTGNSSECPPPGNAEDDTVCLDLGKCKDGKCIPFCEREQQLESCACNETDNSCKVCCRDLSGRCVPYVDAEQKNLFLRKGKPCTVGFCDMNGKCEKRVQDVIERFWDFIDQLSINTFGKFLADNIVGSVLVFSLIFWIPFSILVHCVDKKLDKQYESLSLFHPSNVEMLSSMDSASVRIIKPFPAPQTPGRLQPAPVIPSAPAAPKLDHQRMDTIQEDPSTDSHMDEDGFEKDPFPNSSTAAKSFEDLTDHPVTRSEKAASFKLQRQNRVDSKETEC
MT1-MMP act inh – blocks activation of human MT1-MMP. P50281. GFP/RFP ratio change, % at 20 µM. actives 0.061% (n = 360,000). HT1080 RFP-PRO-GFP cells, GFP/RFP ratio fluorescence, overnight; percent of plate control window, DMSO zero;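 active = GFP/RFP ratio change of at least 30% with cell ATP level not reduced by more than half and red fluorescence within 50% of control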
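Material – HT1080 RFP-PRO-GFP cells · Control set – DMSO wells and RFP-L50D-GFP cells · Incubation – overnight cell settling, then overnight compound exposure, 37 °C, 5% CO2 · Compound dosing – single-point 20 µM compound, 1% DMSO · Read-out – GFP/RFP fluorescence ratio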
ADAM10 inh – inhibits human ADAM10 | O14672 | recombinant ADAM10, EDANS/DABCYL FRET peptide cleavage, 3 h | inhibition, % at 7 µM | actives 0.62% (n = 370,000);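 active = inhibition above a per-campaign cutoff equal to the mean of compounds falling between control-based bounds plus 3 SD, cut at about 20% in these data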;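 also: 0% = DMSO wells while the 100% control is not disclosed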
GRIN3A LBD mod – modulators (binders) of human NR3A ligand-binding domain | NR3A LBD differential scanning fluorimetry, Tm shift; 0% = protein alone, 100% = glycine-bound protein | Tm shift relative to glycine control, % at 25 µM | actives 2.5% (n = 340,000) | AID 1259313;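 active = melting temperature shift of at least 10% of the positive control shift, at one fixed dose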
MPTP counter – mitochondrial membrane potential, counter-screen; shares compounds with MPTP block; actives 78% (n = 5,000); isolated mitochondria, Rhodamine 123 fluorescence; AID 624504; inhibition, % at 10 µM; in the data active = inhibition above about 22%;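 also: 0% = DMSO vehicle and 100% = positive control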
MPTP abs DR – dose response confirmation of mitochondrial permeability transition pore inhibitors | shares compounds with MPTP block | isolated mitochondria swelling, absorbance | IC50, µM | actives 58% (n = 780) | AID 651561; in the data active = IC50 below about 20 µM
MPTP cs DR – MPTP inhibitor counter-screen activity, dose response | isolated mitochondria counterscreen, fluorescence read-out | shares compounds with MPTP block | IC50, µM | actives 49% (n = 780); in the data active = IC50 below about 80 µM
* marks the source's active call; other numbers are inactive results; i = inactive; . = no result given; ! = not confirmed by another sample.

SMILES | SKN-1 block | MPTP block | ADAM17 inh | MT1-MMP act inh | ADAM10 inh | GRIN3A LBD mod | MPTP counter | others
CC(C)COc1ccc(-c2nnc(-c3ccncc3)o2)cc1 | -25 | 59* | -5 | 0 | -12 | 0 | 51*
CN(C)Cc1ccccc1Sc1cccc2ccccc12 | 7 | 66* | -1 | -2 | 0 | -8 | 6 | MPTP abs DR=11*;MPTP cs DR=61*
Oc1ccccc1C=NNC(=S)NN=Cc1ccccc1O | 12 | 90* | -5 | 3 | -13 | 27* | 67*
C[C@@H]1CN([C@H](C)CO)C(=O)c2ccccc2-c2ccccc2CO[C@@H]1CN(C)C(=O)Nc1ccccc1 | . | . | -1 | . | -15 | . | .
O=C(CCCn1c(=S)[nH]c2ccsc2c1=O)NC1CCCCC1 | 13 | 1 | 1 | -2 | -2 | 1 | .
COc1ccc(C(=O)Nc2ccc(-c3cn4ccsc4n3)cc2)cc1S(=O)(=O)N1CCOCC1 | -7 | 58* | 4 | -6 | -1 | 27* | 9 | MPTP abs DR=>100;MPTP cs DR=>80
O=C(CN1C(=O)NC(Cc2c[nH]c3ccccc23)C1=O)Nc1ccccc1Br (configuration not stated) | -7 | -1 | 4 | 5 | -8 | 5 | .
CC(=O)c1cc(-c2ccc(-c3cc(C(=O)O)c4ccccc4n3)cc2)c(=O)n2c1CCC2 | . | . | -24 | . | -61 | . | .
O=C(c1cc2sccc2n1Cc1ccc(F)cc1)N1CCN(c2nc3ccccc3s2)CC1 | 17 | 90* | 4 | 6 | 13 | 0 | 103*
CCO[C@@H]1OC(C(=O)N2CCN(Cc3ccccc3)CC2)=C[C@H](c2ccc(C(F)(F)F)cc2)[C@H]1CCCO | 7 | -1 | 0 | 1 | 5 | -3 | .
CC(C)(C)c1ccc(C(=O)NC(=S)NNC(=O)c2cccs2)cc1 | 8 | 92* | -1 | -8 | -1 | -6 | 29*
COc1cc(C(=O)N/N=C/c2cn(Cc3ccccc3)c3ccccc23)ccc1O | 8 | 1 | 2 | 4 | -10 | 0 | .
O=C(O)c1ccc(NC(=S)NC(=O)c2cccc(COc3ccccc3)c2)cc1 | 5 | -2 | 0 | 1 | 7 | -8 | .
CN1CCN(/N=C/c2c3ccccc3c(Cl)c3ccccc23)CC1 | 5 | 91* | -22 | -21 | -55 | 1 | -21
CCOC(=O)C1=C(c2ccccc2)c2ccccc2OC1C(=O)OCC (configuration not stated) | 12 | 0 | 3 | -3 | -1 | 1 | .
O=C(c1cc(COc2ccc3ncccc3c2)on1)N1CCCC1 | -7 | 52* | -10 | 3 | -15 | 7 | 70*
CCOC(=O)[C@H]1[C@H]2COc3ccc(Br)cc3[C@@H]2N2C(=O)c3ccc(C)cc3NC(=O)[C@@]12C | 3 | -2 | -1 | -2 | 17 | 6 | .
O=C(Nc1ccccc1C(=O)N1CCOCC1)c1cc2ccccc2o1 | 1 | 0 | -2 | 0 | 2 | -1 | .
Cc1ccc(Cl)cc1N1CCN(C(=O)c2cc3c(=O)[nH]c4ccccc4c3n2C)CC1 | 5 | 57* | -1 | -2 | 3 | -2 | -4 | MPTP abs DR=>100;MPTP cs DR=>80
O=C(CCCN1C(=O)/C(=C/c2cccs2)SC1=S)NNC(=O)c1ccncc1 | 14 | 5 | -1 | 3 | 3 | -4 | .
CCCCOc1ccc(CONS(=O)(=O)c2ccc(NC(C)=O)cc2)cc1Cl | -3 | 94* | 2 | 5 | 7 | 28* | 73*
CN1CCN(C(=O)C2=C[C@H](C3CC3)C[C@H](OCc3ccc(CO)cc3)O2)CC1 | 17 | -1 | -3 | 2 | 3 | -1 | .
O=C(Cc1ccccc1[N+](=O)[O-])NCc1ccc(Cl)cc1 | -5 | -3 | 0 | 11 | 1 | 5 | .
c1ccc(C2(CN3CCNC[C@H]3Cc3cccc4ccccc34)CC2)cc1 | -14 | 0 | 2 | -2 | -6 | -1 | .
CC(C)N(Cc1ccccc1)S(=O)(=O)c1ccc(-n2cccn2)cc1 | 8 | 0 | 0 | -1 | -2 | . | .
SMILES | SKN-1 block | MPTP block | ADAM17 inh | MT1-MMP act inh | ADAM10 inh | GRIN3A LBD mod | MPTP counter | others
Cc1ccc(-n2cc(CNCCc3ncc(C)[nH]3)c(-c3ccc(F)cc3)n2)cc1 | 7 | 91* | 3 | 5 | 5 | -3 | -15 | MPTP abs DR=4.2*;MPTP cs DR=57*
COc1ccccc1OCCCCN1CCN(C(c2ccccc2)c2ccccc2)CC1 | 0 | 82* | -2 | -8 | -3 | -1 | -7 | MPTP abs DR=i;MPTP cs DR=65*
CC1=C(C(=O)N(C(C)C)C(C)C)CC(CC(=O)NC2CC2)C(=O)N1Cc1ccc(C(C)(C)C)cc1 (configuration not stated) | 8 | -1 | -2 | 9 | 0 | . | .
O=C(OCCOc1ccccc1)c1cc(S(=O)(=O)N2CCOCC2)ccc1Cl | 16 | -1 | -1 | 0 | -1 | -1 | .
CCC(=NC(C)c1ccccc1)c1c(O)n(C)c(=O)n(C)c1=O (configuration not stated) | -13 | 67* | -2 | 10 | 9 | 1 | 33*
FC(F)(F)c1cc(CO[C@@H]2CCCN[C@@H]2c2ccccc2)cc(C(F)(F)F)c1 | 5 | 103* | 7 | 2 | 11 | 0 | -20 | MPTP abs DR=4.3*;MPTP cs DR=54*
CN1CCN(CCCN2c3ccccc3Sc3ccc(C(F)(F)F)cc32)CC1 | 14 | 91*! | -1 | -2 | -24 | -4 | -20 | MPTP abs DR=4.2*;MPTP cs DR=>80
O=C(NCCc1cn2ccccc2n1)c1cc(COc2ccc3ncccc3c2)on1 | -12 | 102* | -5 | -9 | -4 | -1 | 92*
Cc1ccc2cc(CN(CCN3CCCC3)C(=O)Nc3ccc(F)cc3)c(=O)[nH]c2c1C | 18 | 0 | -8 | -4 | -17 | 0 | .
O=[N+]([O-])c1cc(Br)c(Nc2ccccc2)c([N+](=O)[O-])c1 | 5 | 0 | 5 | 19 | 19 | 3 | .
CC1(C(=O)Nc2cccc(C#N)c2)CCN1C(=O)Cc1ccc(-c2ccccc2)cc1 (configuration not stated) | 3 | 92* | 4 | 11 | 8 | . | 85*
CCOc1ccccc1NC(=S)N1CCN(c2ccc(O)cc2)CC1 | 8 | 2 | -1 | -4 | -1 | 7 | .
O=C1c2ccc(Oc3ccc([N+](=O)[O-])cc3)cc2C(=O)N1c1ccncc1 | 1 | 87* | 0 | -1 | 5 | -1 | 79*
Nc1nc2c(s1)CCc1ccccc1-2 | 14 | 0 | -8 | -3 | -37 | -1 | .
COc1ccc(-n2cc(CNCCc3nc(C)cc(C)n3)c(-c3ccccc3Cl)n2)cc1 | 4 | 3 | -2 | -5 | -1 | -4 | .
